Measurements as given in article PMC5696082 (Analytical biochemistry, 2017).

Key:
hCE1 [1] = biological target: T1, hCE1 (Homo sapiens, UniProt P23141); test: Limit of detection and quantification for hCE1 using partially purified enzyme; assay type: biochemical; conditions: for LOD for hCE1: S/N > 3; for LOD for hCE1 / LOQ for hCE1: [S] = 50 µM; for LOQ for hCE1: S/N > 9
T1 sequence (P23141 18-567): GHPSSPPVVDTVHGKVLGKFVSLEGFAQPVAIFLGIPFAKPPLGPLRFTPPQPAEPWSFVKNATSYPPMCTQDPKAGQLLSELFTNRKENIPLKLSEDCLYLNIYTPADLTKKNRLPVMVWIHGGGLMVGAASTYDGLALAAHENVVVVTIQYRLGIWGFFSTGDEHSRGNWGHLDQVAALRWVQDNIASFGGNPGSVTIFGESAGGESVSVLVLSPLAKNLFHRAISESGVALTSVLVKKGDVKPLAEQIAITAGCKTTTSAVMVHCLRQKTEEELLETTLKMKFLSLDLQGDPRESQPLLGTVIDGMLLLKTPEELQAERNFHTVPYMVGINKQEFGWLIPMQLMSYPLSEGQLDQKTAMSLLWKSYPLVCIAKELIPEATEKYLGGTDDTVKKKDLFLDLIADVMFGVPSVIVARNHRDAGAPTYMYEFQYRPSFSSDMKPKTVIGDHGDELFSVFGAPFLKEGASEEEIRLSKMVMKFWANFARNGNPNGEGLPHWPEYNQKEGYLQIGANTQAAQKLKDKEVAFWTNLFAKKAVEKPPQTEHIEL
Method in brief: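 Partially purified recombinant hCE1, without any matrix, diluted into wells with substrate at 50 µM. Assay run in 100 mM sodium phosphate, pH 8, 0.1 mg/mL BSA, 1% DMSO, at 37°C. S/N taken as mean signal of enzyme wells over the SD of […], quadruplicates in one experiment. LOD set as the lowest level with S/N > 3; LOQ as S/N > 9.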

hCE1 [2] = biological target: T1, hCE1; test: Specific activity of hCE1 towards substrates; assay type: biochemical
Method in brief: (§1)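 Enzymes expressed in baculovirus-infected High Five cells: hCE1 CHAPS-solubilised from the 100,000 g pellet, then DEAE-purified; hCE2/hCE3 crude soluble fraction; FAAH crude insoluble fraction. Substrate added to 50 µM final in 100 mM sodium phosphate pH 8.0, 0.1 mg/mL BSA, 1% DMSO. Fluorescence read every 30 s for ≥10 min at 37°C. Rates corrected for estimated purity: hCE1 25%, hCE2 4%, hCE3 3.5% (3% in footnotes), FAAH 6.9%. Triplicates.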

FAAH = biological target: T2, FAAH (Homo sapiens, UniProt O00519); test: Specific activity of FAAH towards substrates; assay type: biochemical
T2 sequence (O00519 1-579): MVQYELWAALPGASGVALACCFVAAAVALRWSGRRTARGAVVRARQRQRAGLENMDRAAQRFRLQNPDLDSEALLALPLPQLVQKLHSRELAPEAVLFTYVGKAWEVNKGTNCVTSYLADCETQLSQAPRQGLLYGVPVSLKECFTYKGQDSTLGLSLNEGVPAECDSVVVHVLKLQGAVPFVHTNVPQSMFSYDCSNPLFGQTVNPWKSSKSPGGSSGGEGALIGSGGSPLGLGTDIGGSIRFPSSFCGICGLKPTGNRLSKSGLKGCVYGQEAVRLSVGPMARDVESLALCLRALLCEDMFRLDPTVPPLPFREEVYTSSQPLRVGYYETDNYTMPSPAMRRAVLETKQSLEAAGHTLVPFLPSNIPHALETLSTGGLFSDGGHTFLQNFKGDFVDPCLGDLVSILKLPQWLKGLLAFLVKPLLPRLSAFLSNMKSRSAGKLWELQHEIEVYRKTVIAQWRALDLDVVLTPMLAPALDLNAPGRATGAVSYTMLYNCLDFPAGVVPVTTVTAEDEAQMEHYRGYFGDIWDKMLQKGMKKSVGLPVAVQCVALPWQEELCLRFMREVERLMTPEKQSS
Method in brief: as §1

hCE3 = biological target: T3, hCE3 (Homo sapiens, UniProt Q6UWW8); test: Specific activity of hCE3 towards substrates; assay type: biochemical
T3 sequence (Q6UWW8 27-571): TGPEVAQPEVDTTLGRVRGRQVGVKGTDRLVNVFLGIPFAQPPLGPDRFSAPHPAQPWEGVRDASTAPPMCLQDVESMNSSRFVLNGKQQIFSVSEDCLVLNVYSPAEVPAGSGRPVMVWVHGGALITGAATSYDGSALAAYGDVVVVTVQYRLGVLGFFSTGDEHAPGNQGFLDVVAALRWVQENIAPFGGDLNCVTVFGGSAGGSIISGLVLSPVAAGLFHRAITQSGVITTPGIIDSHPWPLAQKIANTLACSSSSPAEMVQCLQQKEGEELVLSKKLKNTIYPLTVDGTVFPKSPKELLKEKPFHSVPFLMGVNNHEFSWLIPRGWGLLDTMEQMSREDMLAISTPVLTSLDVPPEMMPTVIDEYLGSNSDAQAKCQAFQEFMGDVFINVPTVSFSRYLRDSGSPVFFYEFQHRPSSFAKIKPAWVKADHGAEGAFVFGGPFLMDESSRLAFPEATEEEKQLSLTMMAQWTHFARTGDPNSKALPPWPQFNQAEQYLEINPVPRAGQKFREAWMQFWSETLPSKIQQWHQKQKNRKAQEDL
Method in brief: as §1

[3] = Background hydrolysis of substrates in phosphate buffer; assay type: physicochemical
Liver S9 = test: Substrate hydrolysis by pooled tissue S9, liver; assay type: biochemical, human
Method in brief: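 Commercial pooled human tissue S9 fraction added to substrate at 50 µM final in 100 mM sodium phosphate, pH 8.0, 0.1 mg/mL BSA. Fluorescence monitored every 30 s for at least 10 min at 37°C. Specific activity given as the mean of triplicates in one experiment, or mean ± standard deviation of 3 independent experiments run in triplicate.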

[4] = Kinetic mode (30 s intervals for 30 minutes)

Time over which hCE1 hydrolysis remained linear (hCE1 [1]): at least 24 hours
LOD for hCE1 (hCE1 [1]; Endpoint mode 1 hour): 0.06 ng
LOQ for hCE1 (hCE1 [1]; Endpoint mode 1 hour): 2.0 ng
LOD for hCE1 (hCE1 [1]; Endpoint mode 4 hours): 0.03 ng
LOQ for hCE1 (hCE1 [1]; Endpoint mode 4 hours): 0.12 ng
LOD for hCE1 (hCE1 [1]; Endpoint mode 24 hours): 0.008 ng
LOQ for hCE1 (hCE1 [1]; Endpoint mode 24 hours): 0.03 ng
LOD for hCE1 (hCE1 [1]; [4]): 3.9 ng
LOQ for hCE1 (hCE1 [1]; [4]): 16 ng
Limit of quantification for hCE1, fold higher than CMNA (hCE1 [1]; kinetic mode, short time (<30 minutes)): 4 fold
Turnover by hCE1, times lower than CMNA (hCE1 [2]): 10 times
Preference of hCE1 over the other esterases tested (hCE1 [2]; 13 other esterases / serine hydrolases): ≥ 10 fold
Hydrolysis Specific Activity (hCE1 [2]; Table 6, hCE1): 370 ± 27 pmol/min/µg
Selectivity of hCE1 over FAAH (turnover) (FAAH): 10 fold
hCE3 Specific activity (hCE3; Table 3, [S] = 50 µM, 37°C, pH 8, estimated 3% purity): <1 pmol/min/µg
Hydrolysis Specific Activity (hCE3; Table 6, hCE3): 1.4 ± 0.4 pmol/min/µg
Background hydrolysis, fold lower than CMNA ([3]; phosphate buffer): 200 fold
Rate of background hydrolysis ([3]; phosphate buffer 100 mM, pH 8, 0.1 mg/mL BSA): 0.1 pmol/min
Structure (SMILES): CCCCC(C)CCC(=O)Nc1ccc(OC)nc1C (stereo not shown) [4-MOMMP, N-(6-methoxy-2-methylpyridin-3-yl)-4-methyloctanamide]
Hydrolysis Specific Activity (Liver S9): 5.5 ± 0.4 pmol/min/µg
